How the values were obtained:
Prothrombin [1] = target: T1, Prothrombin (Homo sapiens, UniProt P00734); assay: In vitro inhibition of human thrombin.
Serine protease 1 [2] = target: T2, Serine protease 1 (Homo sapiens, UniProt P07477); assay: In vitro inhibition of human trypsin.
In short: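 Human pancreatic trypsin, chromogenic substrate S2222, 50 mM HEPES/150 mM NaCl pH 8.0. Kinetic assay over 15 min after starting with substrate at four concentrations. Ki taken from 1/V versus 1/S plot.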

Serine protease 1 [3] = target: T2, Serine protease 1; assay: Percentage inhibition against human trypsin at dose of 10 X E-5 M
Prothrombin [4] = target: T1, Prothrombin; assay: Percentage inhibition against of human thrombin at dose of 10 X E-6 M
Serine protease 1 [5] = target: T2, Serine protease 1; assay: Percentage inhibition against human trypsin at dose of 10 X E-4 M
Prothrombin [6] = target: T1, Prothrombin; assay: Percentage inhibition effect of human thrombin at dose of 10 X E-6 M
Serine protease 1 [7] = target: T2, Serine protease 1; assay: Percentage inhibition effect human trypsin at dose of 10 X E-4 M
[8] = Plasma clearance in Male Sprague-Dawley rats after intravenous administration at a dose of 10 mg/kg; format: ADME, organism-based; design: dose 10 mg/kg, route intravenous; conditions: rat
In short: (§1)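 PK: male Sprague–Dawley rats (n = 3 per sampling time) given saline solution as rapid iv bolus via caudal vein; Beagle dogs (n = 2) given constant-rate iv infusion over 15 min via saphenous vein. Plasma collected into lithium heparin; drug measured by LCMS with internal standard after solid-phase extraction at pH 6.0. Parameters derived by computational PK analysis.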

[9] = Plasma clearance in Beagle dogs after intravenous administration at a dose of 1 mg/kg; conditions: dog
[10] = Oral bioavailability in Beagle dogs after Per oral administration at dose of 50(mg/kg); format: ADME, organism-based, Canis lupus familiaris; conditions: dog, in vivo, 10 mg/kg, in the assay text read “10(mg/kg)” for “50(mg/kg)”
In short: (§2)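 Oral bioavailability: compound in water given by gavage to male Sprague–Dawley rats (n = 3 per sampling time) and Beagle dogs (n = 2). Plasma collected into lithium heparin (dog saphenous cannula, conscious; rat vena cava under halothane). Drug quantified by LCMS, compared with iv saline dosing; parameters from computational PK analysis.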

[11] = Alpha-elimination half-life in Male Sprague-Dawley rats after intravenous administration at a dose of 10 mg/kg; format: ADME, organism-based; design: dose 10 mg/kg, route intravenous; conditions: rat, in vivo; in short: as §1
[12] = Volume of distribution in Male Sprague-Dawley rats after intravenous administration at a dose of 10 mg/kg; format: ADME, organism-based; design: dose 10 mg/kg, route intravenous; conditions: rat, in vivo, read-out: Volume; in short: as §1
Coagulation factor X = Coagulation factor X (Bos taurus, UniProt P00743); assay: Inhibitory effect on Coagulation factor Xa (FXa) from bovine plasma; format: cell-free
In short: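 Bovine plasma FXa, 0.02 U/mL final, with S2222 at 0.2 mM final, in 50 mM HEPES/150 mM NaCl pH 7.5. Aqueous compound dilutions preincubated with enzyme 15 min at room temperature, then substrate added; OD 405 nm read after 30 min at 30 °C. IC50 from triplicate eight-concentration curves; Ki via Cheng–Prusoff using substrate Km.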

[13] = Beta-elimination half-life in Male Sprague-Dawley rats after intravenous administration at a dose of 10 mg/kg; format: ADME, organism-based; design: dose 10 mg/kg, route intravenous; conditions: rat, in vivo; in short: as §1
[14] = Beta-elimination half-life in Beagle dogs after intravenous administration at a dose of 1 mg/kg; conditions: dog, in vivo
[15] = Alpha-elimination half-life in Beagle dogs after intravenous administration at a dose of 1 mg/kg; conditions: dog, in vivo
[16] = target: T3, Coagulation factor VII (Homo sapiens) (UniProt P08709); assay: Percentage inhibition of Coagulation factor VIIa (FVIIa) at a concentration of 10 X E-4 M from human plasma; format: cell-free
T3 sequence (whole entry): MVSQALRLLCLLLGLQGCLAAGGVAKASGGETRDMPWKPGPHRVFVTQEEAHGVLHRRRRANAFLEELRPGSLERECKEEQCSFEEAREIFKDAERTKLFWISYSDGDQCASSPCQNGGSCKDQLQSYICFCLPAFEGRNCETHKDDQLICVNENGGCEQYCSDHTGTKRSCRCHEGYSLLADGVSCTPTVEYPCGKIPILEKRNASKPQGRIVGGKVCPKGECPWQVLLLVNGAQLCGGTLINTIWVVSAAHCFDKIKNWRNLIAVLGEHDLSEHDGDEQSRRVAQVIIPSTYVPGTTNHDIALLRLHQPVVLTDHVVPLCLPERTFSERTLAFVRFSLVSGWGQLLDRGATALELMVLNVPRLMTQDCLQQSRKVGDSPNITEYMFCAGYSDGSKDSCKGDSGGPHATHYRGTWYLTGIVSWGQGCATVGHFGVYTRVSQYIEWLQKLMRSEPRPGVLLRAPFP
In short: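 Human plasma FVIIa, 0.06 μg/mL final, plus recombinant tissue factor at 0.12 μg/mL final; substrate N-methylsulfonyl-D-Phe-Pro-Arg-pNA. Buffer 50 mM TRIS/100 mM NaCl pH 7.5. Compound preincubated with enzyme 15 min at room temperature, then substrate added; 30 min at 30 °C; OD 405 nm; percentage inhibition from triplicates.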

[17] = Volume of distribution in Beagle dogs after intravenous administration at a dose of 1 mg/kg; conditions: dog, in vivo
[18] = Oral bioavailability in rat (Sprague-Dawley) (male) (dose 50 mg/kg p.o.); format: ADME, organism-based; conditions: in vivo; in short: as §2
[19] = Volume of distribution in Beagle dogs after intravenous administration at a dose of 1 mg/kg; format: ADME, organism-based, Canis lupus familiaris; design: dose 1 mg/kg, route intravenous; conditions: dog, in vivo, read-out: Volume; in short: as §1
[20] = Plasma clearance in Beagle dogs after intravenous administration at a dose of 1 mg/kg; format: ADME, organism-based, Canis lupus familiaris; design: dose 1 mg/kg, route intravenous; conditions: dog; in short: as §1
[21] = Oral bioavailability in Beagle dogs after Per oral administration at dose of 2(mg/kg); format: ADME, organism-based, Canis lupus familiaris; conditions: dog, in vivo; in short: as §2
[22] = Beta-elimination half-life in Beagle dogs after intravenous administration at a dose of 1 mg/kg; format: ADME, organism-based, Canis lupus familiaris; design: dose 1 mg/kg, route intravenous; conditions: dog, in vivo; in short: as §1
Prothrombin [23] = target: T1, Prothrombin; assay: Percentage inhibition against human thrombin at dose of 10 X E-6 M

T2 sequence (P07477 whole entry): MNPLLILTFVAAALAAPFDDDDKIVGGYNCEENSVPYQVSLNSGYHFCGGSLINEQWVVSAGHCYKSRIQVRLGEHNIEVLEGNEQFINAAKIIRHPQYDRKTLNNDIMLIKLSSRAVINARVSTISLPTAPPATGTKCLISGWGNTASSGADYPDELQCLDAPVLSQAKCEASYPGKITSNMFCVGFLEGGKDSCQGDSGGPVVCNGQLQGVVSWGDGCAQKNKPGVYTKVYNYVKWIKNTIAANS
Sequence of Coagulation factor X (P00743 41-180 limits assumed): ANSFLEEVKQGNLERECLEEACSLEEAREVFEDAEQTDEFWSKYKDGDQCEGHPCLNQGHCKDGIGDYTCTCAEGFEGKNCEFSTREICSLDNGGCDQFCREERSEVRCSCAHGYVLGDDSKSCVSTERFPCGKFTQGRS
Sequence of Coagulation factor X (P00743 234-492 limits assumed): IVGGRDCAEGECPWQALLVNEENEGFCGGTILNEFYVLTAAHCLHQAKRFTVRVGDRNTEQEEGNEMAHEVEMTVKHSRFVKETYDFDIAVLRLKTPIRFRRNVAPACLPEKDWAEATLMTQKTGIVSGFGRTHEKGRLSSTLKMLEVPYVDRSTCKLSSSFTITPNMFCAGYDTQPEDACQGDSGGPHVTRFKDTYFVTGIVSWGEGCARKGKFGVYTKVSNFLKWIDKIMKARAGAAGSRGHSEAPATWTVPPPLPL

Compound	Ki (Prothrombin [1]) [nM]	Ki (Serine protease 1 [2]) [nM]	further results
N=C(N)N1CCC(OCCC2CCCCN2C(=O)[C@@H](CC2CCCCC2)NCC(=O)O)CC1 (stereo partly specified)	0.96	370	
CN(C1CCCCCC1)[C@@H](CC(=O)O)C(=O)N1CCCC[C@H]1CCOC1CCN(C(=N)N)CC1	0.53	810	
N=C(N)N1CCC(OCCC2CCCCN2C(=O)[C@H](CC(=O)O)NC2CCOCC2)CC1 (stereo partly specified)			inhibition (Serine protease 1 [3]): 23%; inhibition (Prothrombin [4]): 42%
N=C(N)N1CCC(OCCC2CCCCN2C(=O)[C@H](CC(=O)O)NC2CCCC2)CC1 (stereo partly specified)	32	5000	
CN(C1CCCOC1)[C@@H](CC(=O)O)C(=O)N1CCCC[C@H]1CCOC1CCN(C(=N)N)CC1 (stereo partly specified)			inhibition (Prothrombin [4]): 16%; inhibition (Serine protease 1 [5]): 48%
N=C(N)N1CCC(OCCC2CCCCN2C(=O)[C@H](CC(=O)O)NC2CCCCC2)CC1 (stereo partly specified)	7.1	2900	
CN(C1CCC=CCC1)[C@@H](CC(=O)O)C(=O)N1CCCC[C@H]1CCOC1CCN(C(=N)N)CC1	0.8	1100	
CCS(=O)(=O)N[C@H](Cc1ccccc1)C(=O)N1CCC[C@H]1C(=O)NCC1CCN(C(=N)N)CC1	15		
N=C(N)N1CCC(OCCC2CCCCN2C(=O)[C@H](CC(=O)O)NCC2CCCCC2)CC1 (stereo partly specified)	16	1600	
N=C(N)N1CCC(OCCC2CCCCN2C(=O)[C@H](CC(=O)O)NC2CCCCCCC2)CC1 (stereo partly specified)	1.3	720	
CN(C)CCN(C1CCCCC1)[C@@H](CC(=O)O)C(=O)N1CCCCC1CCOC1CCN(C(=N)N)CC1 (stereo partly specified)			inhibition (Prothrombin [6]): 0%; inhibition (Serine protease 1 [7]): 0%
N=C(N)N1CCC(OCCC2CCCCN2C(=O)[C@@H](Cc2ccccc2)NCC(=O)O)CC1 (stereo partly specified)	370	7900	
N=C(N)c1ccc(OCC[C@@H]2CCCCN2C(=O)[C@@H](CC2CCCCC2)NCC(=O)O)cc1	0.37	89	
N=C(N)c1ccc(OCC[C@H]2CCCCN2C(=O)[C@@H](CC2CCCCC2)NCC(=O)O)cc1	120	7300	
CN(C1CCCCC1)[C@@H](CC(=O)O)C(=O)N1CCCC[C@H]1CCOC1CCN(C(=N)N)CC1	2.17	1930	clearance [8]: 21.2 mL/min/kg; clearance [9]: 6.4 mL/min/kg; bioavailability [10]: 9%; half-life [11]: 7.2 min; Vd [12]: 0.31 L/kg; Ki (Coagulation factor X): 4.97 µM; half-life [13]: 48 min; half-life [14]: 60 min; half-life [15]: 9.6 min; inhibition [16]: 38.7%; Vd [17]: 0.53 L/kg; bioavailability [18]: 2%
CCN(C1CCCCC1)[C@@H](CC(=O)O)C(=O)N1CCCCC1CCOC1CCN(C(=N)N)CC1 (stereo partly specified)	16	5000	
CN(C1CCCCC1)[C@@H](CCC(=O)O)C(=O)N1CCCC[C@H]1CCOC1CCN(C(=N)N)CC1	1.8	550	
CCC(CC)N[C@@H](CC(=O)O)C(=O)N1CCCC[C@H]1CCOC1CCN(C(=N)N)CC1	9.8	1400	
CC1=CCN(C(=O)[C@H](Cc2cccc(C(=N)N)c2)NS(=O)(=O)c2ccc3c(c2)CCN(C)CC3)[C@@H](C(=O)O)C1			clearance [8]: 11 mL/min/kg; Vd [19]: 0.53 L/kg; clearance [20]: 6.9 mL/min/kg; Vd [12]: 0.6 L/kg; half-life [13]: 48 min; bioavailability [21]: 37%; half-life [22]: 54 min; bioavailability [18]: 16%
CN1CCC(N[C@@H](CC(=O)O)C(=O)N2CCCC[C@H]2CCOC2CCN(C(=N)N)CC2)CC1	90	4800	
N=C(N)N1CCC(OCC[C@@H]2CCCCN2C(=O)[C@H](CC(=O)O)NCc2ccccc2)CC1		9200	inhibition (Prothrombin [23]): 24%
N=C(N)N1CCC(OCC[C@@H]2CCCCN2C(=O)[C@H](CC(=O)O)NC2CCCCCC2)CC1	1.1	700	

Reference: ChEMBL document CHEMBL1135990, “Design of selective thrombin inhibitors based on the (R)-Phe-Pro-Arg sequence” (J Med Chem, 2002)
